Experimental data as given in publication PMC3264876 (Pharmaceutical Research, 2011).

Assay: Nonsink release testing in MFDS
Type: physicochemical
Summary of the method: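 Nanoparticle or bulk crystalline suspensions (nanoparticles at about 6 mg/mL solids, various drug loadings) diluted to 40 μgA/mL in MFDS. MFDS: 7.3 mM NaTC, 1.4 mM POPC, phosphate/NaCl, pH 6.5, 290 mOsm. Stirred at 60 rpm. Duplicate aliquots per time point spun through 100-kDa MWCO filters, 12,000 rpm, 5 min. Free drug is dissolved plus micellar; split estimated from micelle partition coefficient and micelle volume fraction.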

- equilibrium partition coefficient into bile-salt micelles (MFDS): approximately 1,000
- maximum concentration in MFDS (dissolved plus in bile-salt micelles) (MFDS pH 6.5, dose 40 μgA/mL): 16 µg/mL
- time to reach maximum concentration in MFDS (MFDS, 40 μgA/mL): at least 1 h
- concentration of celecoxib in bile-salt micelles (MFDS, equilibrium): about 13.5 μg/mL
- dissolved celecoxib concentration at equilibrium (MFDS, from micelle partition coefficient and 0.5% micelle volume): approximately 2.5 μg/mL
SMILES: Cc1ccc(-c2cc(C(F)(F)F)nn2-c2ccc(S(N)(=O)=O)cc2)cc1 [celecoxib]
